Measured values as given in ChEMBL document CHEMBL4373687, “Introducing nitrogen atoms to amidoalkylindoles: potent and selective cannabinoid type 2 receptor agonists with improved aqueous solubility” (Medchemcomm, 2019).

Experiments:
Cannabinoid receptor 1 [1] = molecular target: T1, Cannabinoid receptor 1 (Homo sapiens, UniProt P21554); experiment: Agonist activity at human CB1-receptor expressed in CHO-K1 cells coexpressing G-alpha16 assessed as maximum efficacy by Fluo-4-AM dye based calcium mobilization assay relative to CP55940; type: cell-based
T1 sequence (P21554 whole entry): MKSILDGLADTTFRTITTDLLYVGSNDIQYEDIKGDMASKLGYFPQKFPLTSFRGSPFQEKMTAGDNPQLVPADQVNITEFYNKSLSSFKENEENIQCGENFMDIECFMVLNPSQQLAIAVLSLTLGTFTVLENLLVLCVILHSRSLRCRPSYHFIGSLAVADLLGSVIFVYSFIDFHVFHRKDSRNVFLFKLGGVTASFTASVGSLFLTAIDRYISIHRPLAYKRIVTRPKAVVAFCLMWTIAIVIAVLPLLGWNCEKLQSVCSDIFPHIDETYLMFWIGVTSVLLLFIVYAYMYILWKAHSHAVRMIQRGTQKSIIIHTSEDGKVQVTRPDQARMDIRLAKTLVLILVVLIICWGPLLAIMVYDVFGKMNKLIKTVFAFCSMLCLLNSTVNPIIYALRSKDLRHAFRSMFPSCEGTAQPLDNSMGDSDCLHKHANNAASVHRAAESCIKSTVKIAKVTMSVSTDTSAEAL
Summary of the method: (§1)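 CHO-K1 cells stably co-expressing Gα16 and human CB1 or CB2, seeded 24 h. Loaded with 2 μM fluo-4 AM in HBSS (with sulfinpyrazone, pH 7.4) at 37 °C for 45 min. Compound added and calcium fluorescence recorded (ex 485/em 525 nm). CP55940 positive control, DMSO negative control. Compounds with >50% activation at 10 μM got eight-point curves in triplicate, sigmoidal fit for EC50.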

Cannabinoid receptor 1 [2] = molecular target: T1, Cannabinoid receptor 1; experiment: Antagonist activity at human CB1-receptor expressed in CHO-K1 cells coexpressing G-alpha16 at 10 uM pre-incubated for 10 mins and later treated with 100 nM CB-receptor agonist, CP55940 by Fluo-4-AM dye based calcium mobilization assay; type: cell-based
Summary of the method: (§2)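 CHO-K1 cells stably co-expressing Gα16 and human CB1 or CB2, loaded with 2 μM fluo-4 AM in HBSS pH 7.4 at 37 °C for 45 min. Pre-incubated with compound for 10 min at room temperature, then CP55940 added at 100 nM. Peak calcium read over 60 s (ex 485/em 525 nm). Rimonabant positive control. Actives got eight-point curves in triplicate, sigmoidal fit for IC50.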

Cannabinoid receptor 2 [3] = molecular target: T2, Cannabinoid receptor 2 (Homo sapiens, UniProt P34972); experiment: Antagonist activity at human CB2-receptor expressed in CHO-K1 cells coexpressing G-alpha16 at 10 uM pre-incubated for 10 mins and later treated with 100 nM CB-receptor agonist, CP55940 by Fluo-4-AM dye based calcium mobilization assay; type: functional, cell-based; summary of the method: as §2
T2 sequence (P34972 whole entry): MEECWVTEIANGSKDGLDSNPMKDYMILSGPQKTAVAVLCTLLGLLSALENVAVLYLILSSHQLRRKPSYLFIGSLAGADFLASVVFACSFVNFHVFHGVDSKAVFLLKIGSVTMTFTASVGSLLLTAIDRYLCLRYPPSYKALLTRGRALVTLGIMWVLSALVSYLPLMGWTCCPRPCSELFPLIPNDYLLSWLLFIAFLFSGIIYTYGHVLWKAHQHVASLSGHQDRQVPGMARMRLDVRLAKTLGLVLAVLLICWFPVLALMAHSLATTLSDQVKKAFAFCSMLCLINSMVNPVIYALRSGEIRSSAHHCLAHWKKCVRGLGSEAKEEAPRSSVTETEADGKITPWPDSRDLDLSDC

Cannabinoid receptor 1 [4] = molecular target: T1, Cannabinoid receptor 1; experiment: Agonist activity at human CB1-receptor expressed in CHO-K1 cells coexpressing G-alpha16 by Fluo-4-AM dye based calcium mobilization assay; type: cell-based
Cannabinoid receptor 2 [5] = molecular target: T2, Cannabinoid receptor 2; experiment: Agonist activity at human CB2-receptor expressed in CHO-K1 cells coexpressing G-alpha16 by Fluo-4-AM dye based calcium mobilization assay; type: functional, cell-based
Cannabinoid receptor 1 [6] = molecular target: T1, Cannabinoid receptor 1; experiment: Antagonist activity at human CB1-receptor expressed in CHO-K1 cells coexpressing G-alpha16 pre-incubated for 10 mins and later treated with 100 nM CB-receptor agonist, CP55940 by Fluo-4-AM dye based calcium mobilization assay; type: cell-based; summary of the method: as §2
Cannabinoid receptor 1 [7] = molecular target: T1, Cannabinoid receptor 1; experiment: Agonist activity at human CB1-receptor expressed in CHO-K1 cells coexpressing G-alpha16 at 10 uM by Fluo-4-AM dye based calcium mobilization assay; type: cell-based; conditions: cho-k1, 10 µM; summary of the method: as §1
Cannabinoid receptor 2 [8] = molecular target: T2, Cannabinoid receptor 2; experiment: Agonist activity at human CB2-receptor expressed in CHO-K1 cells coexpressing G-alpha16 at 10 uM by Fluo-4-AM dye based calcium mobilization assay; type: functional, cell-based; summary of the method: as §1
Cannabinoid receptor 2 [9] = molecular target: T2, Cannabinoid receptor 2; experiment: Antagonist activity at human CB2-receptor expressed in CHO-K1 cells coexpressing G-alpha16 pre-incubated for 10 mins and later treated with 100 nM CB-receptor agonist, CP55940 by Fluo-4-AM dye based calcium mobilization assay; type: functional, cell-based; summary of the method: as §2
Cannabinoid receptor 2 [10] = molecular target: T2, Cannabinoid receptor 2; experiment: Agonist activity at human CB2-receptor expressed in CHO-K1 cells coexpressing G-alpha16 assessed as maximum efficacy by Fluo-4-AM dye based calcium mobilization assay relative to CP55940; type: functional, cell-based; summary of the method: as §1

| Compound | Emax (Cannabinoid receptor 1 [1]) | inhibition at 10 µM (Cannabinoid receptor 1 [2]) | inhibition (Cannabinoid receptor 2 [3]) | EC50 (Cannabinoid receptor 1 [4]; read-out: EC50) | EC50 (Cannabinoid receptor 2 [5]; cho-k1) | IC50 (Cannabinoid receptor 1 [6]) | Activity (Cannabinoid receptor 1 [7]) | Activity (Cannabinoid receptor 2 [8]) | IC50 (Cannabinoid receptor 2 [9]; read-out: IC50) | Emax (Cannabinoid receptor 2 [10]) | EC50 (Cannabinoid receptor 1 [4]; cho-k1) | EC50 (Cannabinoid receptor 2 [5]; read-out: EC50) | IC50 (Cannabinoid receptor 2 [9]; cho-k1) |
| --- | --- | --- | --- | --- | --- | --- | --- | --- | --- | --- | --- | --- | --- |
| CCCCCn1cc(C(=O)NC23CC4CC(CC(C4)C2)C3)c2ncccc21 | 48.2% | < 50% | > 50% | 0.18 µM | Not Active | Not Active | > 50% | < 50% | 0.012 µM |  |  |  |  |
| CCCCCn1c(C(=O)NC23CC4CC(CC(C4)C2)C3)cc2cccnc21 |  | < 50% | < 50% |  |  | Not Active | < 50% | > 50% |  | 46.2% | Not Active | 0.92 µM | Not Active |
| O=C(NC12CC3CC(CC(C3)C1)C2)c1cc2ncccc2[nH]1 |  | < 50% | < 50% |  |  | Not Active | < 50% | > 50% |  | 38% | Not Active | 0.59 µM | Not Active |
| O=C(NC12CC3CC(CC(C3)C1)C2)c1c[nH]c2cccnc12 |  | < 50% | < 50% |  | Not Active | Not Active | < 50% | < 50% |  |  | Not Active |  | Not Active |
| O=C(NC12CC3CC(CC(C3)C1)C2)c1cc2cnccc2n1CCN1CCOCC1 |  | < 50% | < 50% |  | Not Active | Not Active | < 50% | < 50% |  |  | Not Active |  | Not Active |
| CCCCCn1c(C(=O)NC23CC4CC(CC(C4)C2)C3)cc2cnccc21 |  | < 50% | < 50% |  | Not Active | Not Active | < 50% | < 50% |  |  | Not Active |  | Not Active |
| O=C(NC12CC3CC(CC(C3)C1)C2)c1nc2ccccc2[nH]1 |  | < 50% | < 50% |  |  | Not Active | < 50% | > 50% |  | 85.3% | Not Active | 0.52 µM | Not Active |
| CCCCCn1c(C(=O)NC23CC4CC(CC(C4)C2)C3)cc2ncccc21 |  | < 50% | < 50% |  |  | Not Active | < 50% | > 50% |  | 50% | Not Active | 0.22 µM | Not Active |
| O=C(NC12CC3CC(CC(C3)C1)C2)c1nc2ccccc2n1CCN1CCOCC1 |  | < 50% | > 50% |  | Not Active | Not Active | < 50% | < 50% | 0.036 µM |  | Not Active |  |  |
| O=C(NC12CC3CC(CC(C3)C1)C2)c1c[nH]c2ncccc12 |  | < 50% | > 50% |  | Not Active | Not Active | < 50% | < 50% | 6.5 µM |  | Not Active |  |  |
| O=C(NC12CC3CC(CC(C3)C1)C2)c1c[nH]c2ccncc12 |  | < 50% | < 50% |  | Not Active | Not Active | < 50% | < 50% |  |  | Not Active |  | Not Active |
| O=C(NC12CC3CC(CC(C3)C1)C2)c1cc2cnccc2[nH]1 |  | < 50% | < 50% |  |  | Not Active | < 50% | > 50% |  | 121% | Not Active | 2 µM | Not Active |
| O=C(NC12CC3CC(CC(C3)C1)C2)c1cc2cccnc2n1CCN1CCOCC1 | 88.4% | < 50% | > 50% | 0.65 µM | Not Active | Not Active | > 50% | < 50% | 0.078 µM |  |  |  |  |
| CCCCCn1cc(C(=O)NC23CC4CC(CC(C4)C2)C3)c2cnccc21 | 41% | < 50% | > 50% | 2.1 µM | Not Active | Not Active | > 50% | < 50% | 0.26 µM |  |  |  |  |
| O=C(NC12CC3CC(CC(C3)C1)C2)c1cn(CCN2CCOCC2)c2cccnc12 |  | < 50% | < 50% |  | Not Active | Not Active | < 50% | < 50% |  |  | Not Active |  | Not Active |
| O=C(NC12CC3CC(CC(C3)C1)C2)c1cc2cccnc2[nH]1 |  | < 50% | < 50% |  |  | Not Active | < 50% | > 50% |  | 40.7% | Not Active | 0.29 µM | Not Active |
| O=C(NC12CC3CC(CC(C3)C1)C2)c1cc2ncccc2n1CCN1CCOCC1 |  | < 50% | < 50% |  | Not Active | Not Active | < 50% | < 50% |  |  | Not Active |  | Not Active |
| O=C(NC12CC3CC(CC(C3)C1)C2)c1cn(CCN2CCOCC2)c2ccncc12 |  | < 50% | < 50% |  | Not Active | Not Active | < 50% | < 50% |  |  | Not Active |  | Not Active |
| CCCCCn1c(C(=O)NC23CC4CC(CC(C4)C2)C3)nc2ccccc21 |  | < 50% | < 50% |  |  | Not Active | < 50% | > 50% |  | 62.2% | Not Active | 0.32 µM | Not Active |
